B1: Osa-1-4 twister ribozyme (parent)
chain: CCGCCUAACACUGCCAAUGCCGGUCCCAAGCCCGGAUAAAAGUGGAGGGGGCGG

This data set covers variants of B1. Briefly: self-cleavage, relative activity (ratio to wild type); higher = more cleavage; co-transcriptional. In outline:
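A DNA template encoding a 54-nucleotide twister ribozyme from Oryza sativa was made so that each of the 48 positions downstream of the cleavage site carried 97 % wild-type base and 1 % of each other base. Transcription in vitro ran for 2 h at 37 °C, during which the ribozyme could cleave itself. Reverse transcription used a template-switching oligonucleotide, and the products were PCR-amplified and deep-sequenced. Each read was scored as cleaved or uncleaved by whether upstream sequence was present, and relative activity is the fraction cleaved normalised to wild type.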
Turning to A29C C15G, the self-cleavage was found to be 0.04.
The value for A29C C15A was 0.02; that for A29C C15U was 0.03.
With A29C C31U the figure was 0.02; with A29C C31G, 0.02.
The value for A29C C31A was 0.02.
As to A28G U43A, the self-cleavage is 0.14.
With A28G U43G the figure was 0.09; with A28G U43C, 0.1; with A28U G13A, 0.06.
With A28U G13C the figure was 0.02; with A28U G13U, 0.03.
With A28U G34U the figure was 0.28; with A28U G34A, 0.39; with A28U G34C, 0.18.
As to A29C A39U, the self-cleavage is 0.03.
The value for A29C A39C was 0.04.
With A29C A39G, the self-cleavage was 0.03.
The value for A28U C31G was 0.07; that for A28U C31A was 0.03.
Consider A28U C31U, for which the self-cleavage came to 0.19.
With A29G A40C the figure was 0.04; with A29G A40G, 0.07; with A29G A40U, 0.15.
The value for A29G C31A was 0.02; that for A29G C20G was 0.04; that for A29G C20U was 0.28.
With A29G C20A the figure was 0.33.
On to A29G C9A, for which the self-cleavage was found to be 0.05.
As for A29G C9U, the self-cleavage is 0.06.
On to A29G C9G, for which the self-cleavage came to 0.09.
The value for A28G G54U was 0.27.
As to A28G G54A, the self-cleavage was 0.15.
Consider A28G G54C, for which the self-cleavage was determined as 0.14.
With A28U A29C the figure was 0.03; with A28U A29U, 0.06; with A28U A29G, 0.08.
Consider A28U, for which the self-cleavage turned out to be 0.96.
Consider A29C G34A, for which the self-cleavage amounted to 0.04.
The value for A29C G34C was 0.03; that for A29C G34U was 0.03; that for A29C C21G was 0.02.
As to A29C C21A, the self-cleavage amounted to 0.04.
In the case of A29C C21U, the self-cleavage was found to be 0.06.
For the variant A29G C14A, the self-cleavage turned out to be 0.04.
With A29G C14G the figure was 0.08; with A29G C14U, 0.06; with A28G U18A, 0.34.
With A28G U18C the figure was 0.23; with A28G U18G, 0.59; with A28U U18C, 0.73.
With A28U U18A the figure was 0.91; with A28U U18G, 0.91.
A29C G47U: the self-cleavage was determined as 0.03.
For the variant A29C G47A, the self-cleavage worked out at 0.02.
For the variant A29C G47C, the self-cleavage is 0.02.
With A29C C9G the figure was 0.05; with A29C C9A, 0.02.
With A29C C9U, the self-cleavage was determined as 0.02.
With A29C C33A the figure was 0.04.
With A29C C33U, the self-cleavage was 0.03.
The value for A29C C33G was 0.01; that for A28U C32U was 0.1.
As for A28U C32G, the self-cleavage amounted to 0.1.
With A28U C32A the figure was 0.07.
For the variant A28U G48A, the self-cleavage was determined as 0.06.
Consider A28U G48U, for which the self-cleavage was 0.06.
In the case of A28U G48C, the self-cleavage turned out to be 0.06.
With A28U G47C the figure was 0.06.
With A28U G47U, the self-cleavage worked out at 0.1.
The value for A28U G47A was 0.09; that for A28U G22U was 0.2; that for A28U G22A was 0.34.
A28U G22C: the self-cleavage was 0.06.
The value for A29C G44C was 0.05; that for A29C G44U was 0.05.
With A29C G44A the figure was 0.04; with A28U G53U, 0.15; with A28U G53C, 0.08.
The value for A28U G53A was 0.42.
For A28U U43G, the self-cleavage is 0.15.
With A28U U43C the figure was 0.15; with A28U U43A, 0.28.
Regarding A28U A40C, the self-cleavage turned out to be 0.04.
The value for A28U A40G was 0.24; that for A28U A40U was 0.2; that for A29C A7C was 0.03.
With A29C A7U the figure was 0.01.
In the case of A29C A7G, the self-cleavage is 0.03.
With A29C G13U the figure was 0.01; with A29C G13C, 0.01; with A29C G13A, 0.02.
The value for A28U A46G was 0.7; that for A28U A46C was 0.07; that for A28U A46U was 0.08.
On to A28G U12C, for which the self-cleavage amounted to 0.1.
The value for A28G U12G was 0.07; that for A28G U12A was 0.12; that for A28U C26G was 0.1.
Turning to A28U C26A, the self-cleavage was found to be 0.04.
The value for A28U C26U was 0.22; that for A29G A39C was 0.06; that for A29G A39G was 0.09.
With A29G A39U the figure was 0.11.
The value for A29C G19U was 0.03.
On to A29C G19A, for which the self-cleavage came to 0.04.
With A29C G19C the figure was 0.02; with A29C G45C, 0.01; with A29C G45U, 0.01.
The value for A29C G45A was 0.02; that for A28G U37C was 0.37; that for A28G U37G was 0.51.
With A28G U37A the figure was 0.25.
Take A29G C11G: the self-cleavage was determined as 0.07.
With A29G C11A the figure was 0.08; with A29G C11U, 0.11.
With A28U A38G the figure was 0.92; with A28U A38C, 0.95; with A28U A38U, 0.87.
On to A29G A36C, for which the self-cleavage is 0.07.
For A29G A36U, the self-cleavage is 0.32.
With A29G A36G the figure was 0.47; with A29G C21G, 0.07.
With A29G C21A the figure was 0.1; with A29G C21U, 0.17.
With A28U G50A, the self-cleavage came out at 0.42.
As for A28U G50U, the self-cleavage was 0.95.
With A28U G50C the figure was 0.81; with A28U G35A, 0.73.
With A28U G35U the figure was 0.71.
With A28U G35C the figure was 0.15.
On to A29C G42A, for which the self-cleavage was 0.03.
As for A29C G42C, the self-cleavage worked out at 0.02.
The value for A29C G42U was 0.01.
With A29C G48U the figure was 0.01; with A29C G48C, 0.02; with A29C G48A, 0.01.
In the case of A28U U37G, the self-cleavage is 0.97.
The value for A28U U37A was 0.68; that for A28U U37C was 0.97.
As to A29G A38C, the self-cleavage came out at 0.16.
With A29G A38U the figure was 0.16; with A29G A38G, 0.15.
The value for A29C A41C was 0.05; that for A29C A41G was 0.04.
The value for A29C A41U was 0.05.
As for A29G A7U, the self-cleavage was 0.14.
The value for A29G A7C was 0.03; that for A29G A7G was 0.11.
With A28U C14A the figure was 0.05.
Take A28U C14U: the self-cleavage was determined as 0.14.
Consider A28U C14G, for which the self-cleavage amounted to 0.07.
With A28U G30A, the self-cleavage stood at 0.04.
With A28U G30C the figure was 0.05; with A28U G30U, 0.04.
With A28U A8G the figure was 0.18; with A28U A8U, 0.09; with A28U A8C, 0.06.
With A28U G45C the figure was 0.06; with A28U G45A, 0.09; with A28U G45U, 0.07.
For A29C C27A, the self-cleavage is 0.04.
Turning to A29C C27U, the self-cleavage is 0.02.
As for A29C C27G, the self-cleavage came to 0.02.
For A29G C25U, the self-cleavage came out at 0.08.
Turning to A29G C25A, the self-cleavage turned out to be 0.04.
On to A29G C25G, for which the self-cleavage was determined as 0.04.

The values above are taken from the RNAGym collection of RNA variant scans (doi:10.1002/anie.201605470).
